The IC50 is the concentration that gives 50% inhibition. A high value points to a need for much substance.

The subject of assay [1] is A549-luc-c8 human lung adenocarcinoma cells. As to the kind of experiment: MTT cytotoxicity assay. The note with it: 48 h. Format: cell-based. An outline of the steps:
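A549-luc-c8 luciferase-expressing cells grown in RPMI 1640 with 10% FBS and antibiotic at 37°C, 5% CO2. Seeded at 5,000 cells per 100 μL medium per well. Free parent drug, conjugate nanoparticles or blank nanoparticles added across a concentration series for 48 h at 37°C. MTT then added for 3 h, dye dissolved in DMSO, A570 read. IC50 taken from survival plots; blank-particle IC50 expressed at drug-equivalent dose.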
A general note: Formazan colour is commonly taken as a measure of viable cells.

For a further assay, the system named is tubulin. Description: Tubulin polymerization assay. Format: biochemical. An outline of the steps: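 Kit-based assay: 3 mg/mL tubulin in 80 mM PIPES, pH 6.9, with glycerol, run at 37°C. Test compound at 10 and 34 μM, parent drug at 10 μM as positive control, plus untreated control. Polymerization followed as OD340, read once per minute for 60 min. Maximum rate (Vmax, mOD/min) and time to reach it taken from the curves.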

Assay [2] concerns orthotopic Lewis lung carcinoma. The settings on record: cited from earlier work.

Read-outs that look alike come from different tables or passages of the source.

In the case of `CC(=O)O[C@H]1C(=O)[C@@]2(C)[C@H]([C@H](OC(=O)c3ccccc3)[C@]3(O)C[C@H](OC(=O)[C@H](O)[C@@H](NC(=O)c4ccccc4)c4ccccc4)C(C)=C1C3(C)C)[C@]1(OC(C)=O)CO[C@@H]1C[C@@H]2O` [PX, paclitaxel], in assay [1], it took 5.3 ± 3.2 nM to reach half-maximal inhibition (IC50). In the assay on tubulin (10 μM, 37°C, 3 mg/mL tubulin), the “Vmax (maximum rate of tubulin polymerization)” value is given as 29.0±0.0 mOD/min. Moreover, the “time at which Vmax was reached” value in the assay on tubulin (60 minute time course) was 0 to 3 min.

Consider `N.N.[Cl][Pt][Cl]` [Cisplatin, cisplatin], for which the therapeutic effect result in assay [2] (treatment starting on day 1) is “suppressed primary lung tumor growth and lymph node metastasis”; in assay [2] (treatment starting on day 10) it was “failed to show any significant therapeutic effect”.

These data come from publication PMC4124067 (International Journal of Nanomedicine, 2014).
